# Compound activity as filed in PubChem BioAssay.
# The list is not random: actives were taken first. Their share in the collection is about 5.4%.
# aSyn 5UTR inh = MLPCN primary screen, SNCA 5' untranslated region. hit rate 0.82% among 300,000. AID 1813. alpha-synuclein 5'UTR reporter, inhibitor activity. inhibition, % (tested at 7.5 µM); in the data active means inhibition above about 60%; inconclusive means no clear call, values can overlap the other calls;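 further: H4 neuroglioblastoma cells stably carrying SNCA 5'UTR luciferase fusion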
# SKKanGAS inh = blocks kanamycin growth of S. pyogenes SKKanGAS strain. inhibition, % at 7.5 µM. AID 1662. BacTiter-Glo, 6 h. hit rate 1.3% among 300,000;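 active means mean replicate score, as percent of positive control median, at least 50; inconclusive means mean below 50 but one replicate at or above 50; inactive means mean and every replicate below 50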;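 further: strain carries kanamycin resistance gene driven by streptokinase promoter and grows in 40 µg/ml kanamycin; loss of luminescence reflects streptokinase promoter inhibition or plain growth inhibition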
# CSC inhib = cancer stem cell inhibition; cancer stem cell-like cells viability, luminescence; inhibition, % at 7.5 µM; hit rate 1.1% among 300,000; in the data active means inhibition above about 75%; inconclusive means no clear call, values can overlap the other calls; tested in HMLE shEcad cells
# T cruzi repl = blocks replication of Trypanosoma cruzi; inhibition, % (test concentration not listed); T. cruzi beta-gal in NIH3T3, luminescence, 90 h; hit rate 1.4% among 300,000;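 active means mean inhibition across valid replicates above about 55%, limit read from the data; inconclusive means mean below that limit but half or more replicates reach it; inactive means mean below it, under half of replicates reach it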;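 further: signal also drops with host cell toxicity which is not excluded here; higher percent means less beta-gal luminescence so fewer parasites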
#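 Read-out: Parasite load inhibition, % | Test system: Mouse NIH/3T3 fibroblasts infected with β-gal-expressing T. cruzi Tulahuen C4 | Amount: 5,000 cells/well | Medium: DMEM, 2% fetal bovine serum | Signal: GalScreen β-gal luminescence, detergent lysis, 60 min | Timing: 3 h attach, ≥90 h co-culture | Also added: Tulahuen C4 trypomastigotes, 5000/well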
# Mdm2-MdmX inh = inhibitors of human Mdm2/MdmX interaction; O15151+Q00987; SaOS-2 split-luciferase Mdm2/MdmX complementation, luminescence; inhibition, % at 8 µM; hit rate 3% among 330,000; AID 485346;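 active means inhibition of at least 50% at 8 µM in the primary screen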
# Mdm2-MdmX conf = human Mdm2/MdmX binding inhibition, confirmed; shares compounds with Mdm2-MdmX inh; luminescent assay; inhibition, % at 8 µM; hit rate 55% among 10,000; in the data active means inhibition above about 40%
# FLuc counter = inhibits full-length luciferase, flagging false Mdm2/MdmX hits; hit rate 77% among 6,200; AID 504607; inhibition, % at 8 µM; shares compounds with Mdm2-MdmX inh; SaOS-2 full-length luciferase counterscreen, luminescence;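 active means mean inhibition at 8 µM reaching about 37%, which flags the compound as non-specific, limit read from the data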;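 further: p53-null SaOS-2 cells with luciferase driven by a doxycycline-inducible promoter; compound on cells about two nights before reading with doxycycline added after day one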
# Numbers stand for hits; n = inactive; u = inconclusive; x = no result given.
SMILES,aSyn 5UTR inh,SKKanGAS inh,CSC inhib,T cruzi repl,Mdm2-MdmX inh,Mdm2-MdmX conf,FLuc counter
CCOC(=O)/C(C#N)=C/C1=C(N2CCOCC2)CC(C)(C)OC1,n,n,n,n,n,x,x
COc1cccc(CCN2CCC(CNS(=O)(=O)c3cc(-c4cc(C)no4)ccc3OC)CC2)c1,n,n,n,n,50,50,72
Cc1cc(/C=C2/SC(=O)N(CC(=O)N3CCOCC3)C2=O)c(C)n1-c1ccccc1F,n,n,n,n,n,x,x
N#C/C(=N\Nc1cccc(Cl)c1)C(=O)c1ccccc1,n,n,n,n,71,n,x
CCSc1nc2sc3c(c2c(=O)n1-c1ccccc1)CCN(C)C3,n,n,x,n,n,x,x
COc1cccc(N/C(N)=N/c2nc(CSc3ccccn3)cc(=O)[nH]2)c1,n,n,n,n,52.4,48.7,79.3
CC(=O)Nc1ccc(NC(=O)c2ccc(COc3ccccc3)cc2)cc1,n,n,n,n,n,x,x
O=[N+]([O-])c1ccc2nc(-c3ccccc3)cc(-c3ccccc3)c2c1,n,n,n,n,n,x,x
CNCc1cc(Br)c(OCC(=O)Nc2ccccc2OC)c(OC)c1,n,n,n,n,n,x,x
CC(=O)c1ccc(Nc2cc(C)nc3ccc(C)cc23)cc1,n,n,x,n,51,n,90
Cc1n[nH]c(C)c1Cc1c(F)cccc1Cl,n,n,n,n,n,x,x
CCN(CC)S(=O)(=O)c1cc(NC(=O)c2cc(-c3ccccn3)nc3ccccc23)ccc1C,n,n,n,n,52.5,n,x
N#Cc1ccc(N/N=C/c2cn(-c3ccccc3)nc2-c2ccccc2)c([N+](=O)[O-])c1,n,n,n,n,91,n,x
O=C(N/N=C/c1ccc(Cl)cc1)c1cc2c(s1)-c1ccccc1CC2,n,n,n,n,65.2,60.5,47.0
O=C(O)CSc1ncnc2scc(-c3ccc(Br)cc3)c12,n,n,n,n,n,x,x
O=C(/C=C/c1ccc(Cl)cc1)N1CCOCC1,n,n,n,n,n,x,x
COc1ccc(C)cc1Nc1c2c(nc3ccccc13)CCC2,68,n,n,n,59,59,87
O=C1N(c2ccccc2)C[C@@H]2C[C@@H](c3cc4ccccc4o3)N3CCC[C@@]123,n,n,x,55.6,97.8,98.0,n
C/C(CC(=O)Nc1cc(C)ccn1)=N\NC(=O)c1cccc(C)c1,n,n,n,n,n,x,x
CCN1/C(=C/c2ccc3cc(C)ccc3[n+]2CC)Sc2cc(C)c(C)cc21,x,x,x,x,80.8,85.0,39.1
COc1c(Cl)cc(Cl)cc1/C=N/NC(=O)c1nnn(-c2nonc2N)c1CN1CCC(C)CC1,n,n,n,n,n,x,x
Cn1c(Oc2ccc(Cl)cc2)c(C=O)c2ccccc21,n,n,n,n,50.1,41.4,n
COc1ccc(C2=Nn3c(nnc3-c3ccccc3F)SC2)cc1OC1CCOC1 (stereo not given),x,x,n,x,70.1,63.5,n
Cc1cccc(NC(=O)CSc2nc3ccc(NC(=O)CSc4nnnn4-c4ccccc4)cc3s2)c1C,x,x,n,x,59,n,x
CCC1(CC)NC(=O)N(CC(=O)OC(C)C(=O)Nc2cc([N+](=O)[O-])ccc2OC)C1=O (stereo not given),n,n,n,n,n,x,x
SMILES,aSyn 5UTR inh,SKKanGAS inh,CSC inhib,T cruzi repl,Mdm2-MdmX inh,Mdm2-MdmX conf,FLuc counter
O=Cc1cccc(Oc2ccc([N+](=O)[O-])cc2[N+](=O)[O-])c1,n,n,n,n,64.0,n,x
CC(C)CCNC(=O)C(c1ccncc1)N(Cc1cccs1)C(=O)Cn1nnc(-c2ccc(F)cc2)n1 (stereo not given),n,n,n,n,68,60,n
CCn1c2ccccc2c2cc(NC(=O)CSc3nnc(-c4ccc(OC)c(OC)c4)n3N)ccc21,n,n,n,n,n,x,x
CC1=NOC(=O)/C1=C\c1ccc(-c2cccc(Cl)c2)o1,n,n,n,n,96,n,x
O=C(Nc1ccc(Oc2c(F)c(F)c(F)c(F)c2F)cc1)OC1CCN2Cc3ccccc3N=C12 (stereo not given),104,n,104,n,68,n,x
COc1ccc(CCC(=O)Nc2nnc(C(F)(F)F)s2)cc1,n,n,n,n,n,x,x
CC1CCC/C=C/C(=O)c2c(O)cc(O)cc2CC(=O)O1 (stereo not given),n,n,n,n,100,98,56
Cn1c(=NC(=O)CCl)sc2ccccc21,n,n,n,62.0,98.4,96.9,n
CCOC(=O)C(C)/C(C)=N/NC(=O)c1cc2ccccc2cc1O (stereo not given),62,n,n,n,82,81,56
O=[N+]([O-])c1ccc(-c2nc(-c3cccs3)c(-c3cccs3)[nH]2)cc1,n,u,n,n,56,n,x
Oc1cccc(Nc2nc(N3CCOCC3)nc(N3CCOCC3)n2)c1,n,n,n,n,56,43,74
CN(C)S(=O)(=O)c1ccc(NC(=O)c2cc(-c3cccs3)nc3ccccc23)cc1,n,n,n,n,64.0,61.8,53.0
COc1ccc(C(C(=O)NC2CCCCC2)N(C(=O)CCl)c2ccc(OC)cc2)cc1 (stereo not given),n,n,n,n,99.5,100.1,50.0
Oc1ccc(N=Nc2ccccc2C(F)(F)F)c2cccnc12,72,98,100,55,83,86,n
Nc1nonc1-c1nc2ccccc2n1Cc1ccc(F)cc1Cl,n,n,n,n,62,49,83
NC(=S)N=Nc1c(O)n(Cc2ccc(F)cc2)c2ccccc12,n,n,n,n,n,x,x
COc1cc(/C=N/NC(=O)Cc2csc(C)n2)ccc1OCC(C)C,n,n,n,n,n,x,x
Cc1ccc(F)cc1NC(=O)CSc1nc(Nc2ccccc2)nc(N2CCOCC2)n1,n,n,n,n,74,n,x
CCc1ccc(N(CC(=O)Nc2nc3ccc(C)cc3s2)S(=O)(=O)c2c(C)noc2C)cc1,n,n,106,n,60,n,x
Cc1ccc(S(=O)(=O)N[C@@H](Cc2ccccc2)C(=O)CCl)cc1,x,x,n,x,79.9,n,62.8
CC(C)(C)CC(=O)Nc1ccc(Nc2ccccc2)cc1,n,n,n,n,n,x,x
CN1CCC(OC(=O)c2cc3cc(Cl)cc(Cl)c3oc2=O)CC1,n,n,n,n,n,x,x
O=[N+]([O-])c1cc2cccnc2c2ncccc12,n,n,n,n,n,x,x
Cc1cc(C)c2nc(SCC(=O)N3CC(=O)Nc4ccccc43)c(C#N)cc2c1,67,n,n,n,69,71,112
O=C(COC(=O)C1CCCCC1C(=O)N1CCc2ccccc21)NCc1ccco1 (stereo not given),n,n,n,n,n,x,x
